One may read the MIC as the lowest concentration that inhibits growth of the organism. High values mean weaker potency, low ones greater potency.

Here are results for 15 molecules from ChEMBL document CHEMBL1152128, “Catalytic site-selective synthesis and evaluation of a series of erythromycin analogs” (2008).

In brackets after ≈: the same amount, converted by molar mass.

For one assay, the system named is Enterococcus faecalis. The assay is described as follows: Antibacterial activity against Enterococcus faecalis ATCC 29212. The assay is classed as functional. An outline of the steps: (§1)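 Broth microdilution MIC in Mueller Hinton II broth, 384-well format, quadruplicate wells. The compound is serially diluted two-fold from DMSO stocks, with final concentrations half of 64 to 0.0625 µg/mL. The inoculum is a 0.5 McFarland culture diluted 100-fold, mixed 1:1 with compound to 20 µL per well. Plates are incubated 24 h at 35 °C. MIC is the lowest concentration with no visible growth; OD620 is also read.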

In another assay the test system is Staphylococcus aureus. Put plainly: Antibacterial activity against Staphylococcus aureus ATCC 29213. The assay is classed as functional. A digest of the protocol: as §1

For `CCCCCCCC(=O)O[C@H]1[C@H](O[C@@H]2[C@@H](C)[C@H](O[C@H]3C[C@@](C)(OC)[C@@H](O)[C@H](C)O3)[C@@H](C)C(=O)O[C@H](CC)[C@](C)(O)[C@H](OC(=O)CCCCCCC)[C@@H](C)C(=O)[C@H](C)C[C@]2(C)O)O[C@H](C)C[C@@H]1N(C)C`, the MIC against Enterococcus faecalis and with Staphylococcus aureus was above 32 µg/mL throughout.

Consider `CC[C@H]1OC(=O)[C@H](C)[C@@H](O[C@H]2C[C@@](C)(OC)[C@@H](OP(=O)(Oc3ccccc3)Oc3ccccc3)[C@H](C)O2)[C@H](C)[C@@H](O[C@@H]2O[C@H](C)C[C@H](N(C)C)[C@H]2OC(C)=O)[C@@](C)(O)C[C@@H](C)C(=O)[C@H](C)[C@@H](OC(=O)CCNC(=O)OC(C)(C)C)[C@@]1(C)O`, for which the MIC in the assay on Enterococcus faecalis and against Staphylococcus aureus was above 32 µg/mL each time.

For `CCCCCCCC(=O)O[C@@H]1[C@@H](C)C(=O)[C@H](C)C[C@](C)(O)[C@H](O[C@@H]2O[C@H](C)C[C@H](N(C)C)[C@H]2O)[C@@H](C)[C@H](O[C@H]2C[C@@](C)(OC)[C@@H](O)[C@H](C)O2)[C@@H](C)C(=O)O[C@H](CC)[C@]1(C)O`, the MIC in the assay on Enterococcus faecalis and in the assay with Staphylococcus aureus was 32 µg/mL (≈ 37.2 µM) in each case.

For `CC[C@H]1OC(=O)[C@H](C)[C@@H](O[C@H]2C[C@@](C)(OC)[C@@H](O)[C@H](C)O2)[C@H](C)[C@@H](O[C@@H]2O[C@H](C)C[C@H](N(C)C)[C@H]2OC(C)=O)[C@@](C)(O)C[C@@H](C)C(=O)[C@H](C)[C@@H](OC(=O)CCNC(=O)OC(C)(C)C)[C@@]1(C)O`, the MIC against Enterococcus faecalis is above 32 µg/mL; with Staphylococcus aureus it was 32 µg/mL (≈ 33.8 µM).

`CCC(=O)O[C@@H]1[C@@H](C)C(=O)[C@H](C)C[C@](C)(O)[C@H](O[C@@H]2O[C@H](C)C[C@H](N(C)C)[C@H]2O)[C@@H](C)[C@H](O[C@H]2C[C@@](C)(OC)[C@@H](O)[C@H](C)O2)[C@@H](C)C(=O)O[C@H](CC)[C@]1(C)O`: the MIC is 32 µg/mL (≈ 40.5 µM) against Enterococcus faecalis and 16 µg/mL (≈ 20.3 µM) in the assay with Staphylococcus aureus.

On to `CC[C@H]1OC(=O)[C@H](C)[C@@H](O[C@H]2C[C@@](C)(OC)[C@@H](O)[C@H](C)O2)[C@H](C)[C@@H](O[C@@H]2O[C@H](C)C[C@H](N(C)C)[C@H]2OC(=O)CCNC(=O)OC(C)(C)C)[C@@](C)(O)C[C@@H](C)C(=O)[C@H](C)[C@@H](OC(=O)CCNC(=O)OC(C)(C)C)[C@@]1(C)O`, for which the MIC in the assay with Enterococcus faecalis and against Staphylococcus aureus was above 32 µg/mL each time.

As to `CCCCCCCC(=O)O[C@H]1[C@H](O[C@@H]2[C@@H](C)[C@H](O[C@H]3C[C@@](C)(OC)[C@@H](OP(=O)(Oc4ccccc4)Oc4ccccc4)[C@H](C)O3)[C@@H](C)C(=O)O[C@H](CC)[C@](C)(O)[C@H](OC(=O)CCCCCCC)[C@@H](C)C(=O)[C@H](C)C[C@]2(C)O)O[C@H](C)C[C@@H]1N(C)C`, the MIC against Enterococcus faecalis and in the assay on Staphylococcus aureus was above 32 µg/mL in each case.

For `CCC(=O)O[C@H]1[C@H](O[C@@H]2[C@@H](C)[C@H](O[C@H]3C[C@@](C)(OC)[C@@H](OP(=O)(Oc4ccccc4)Oc4ccccc4)[C@H](C)O3)[C@@H](C)C(=O)O[C@H](CC)[C@](C)(O)[C@H](OC(=O)CC)[C@@H](C)C(=O)[C@H](C)C[C@]2(C)O)O[C@H](C)C[C@@H]1N(C)C`, the MIC in the assay with Enterococcus faecalis and in the assay on Staphylococcus aureus was above 32 µg/mL throughout.

As for `CCC(=O)O[C@H]1[C@H](O[C@@H]2[C@@H](C)[C@H](O[C@H]3C[C@@](C)(OC)[C@@H](O)[C@H](C)O3)[C@@H](C)C(=O)O[C@H](CC)[C@](C)(O)[C@H](OC(=O)CC)[C@@H](C)C(=O)[C@H](C)C[C@]2(C)O)O[C@H](C)C[C@@H]1N(C)C`, the MIC against Enterococcus faecalis and against Staphylococcus aureus was 32 µg/mL (≈ 37.8 µM) each time.

In the case of `C=CCCC(=O)O[C@H]1[C@H](O[C@@H]2[C@@H](C)[C@H](O[C@H]3C[C@@](C)(OC)[C@@H](O)[C@H](C)O3)[C@@H](C)C(=O)O[C@H](CC)[C@](C)(O)[C@H](OC(=O)CCC=C)[C@@H](C)C(=O)[C@H](C)C[C@]2(C)O)O[C@H](C)C[C@@H]1N(C)C`, the MIC in the assay on Enterococcus faecalis is above 32 µg/mL; against Staphylococcus aureus, 32 µg/mL (≈ 35.6 µM).

With `CC[C@H]1OC(=O)[C@H](C)[C@@H](O[C@H]2C[C@@](C)(OC)[C@@H](O)[C@H](C)O2)[C@H](C)[C@@H](O[C@@H]2O[C@H](C)C[C@H](N(C)C)[C@H]2O)[C@@](C)(O)C[C@@H](C)C(=O)[C@H](C)[C@@H](OC(=O)CCNC(=O)OC(C)(C)C)[C@@]1(C)O`, the MIC in the assay on Enterococcus faecalis is above 32 µg/mL; against Staphylococcus aureus, 32 µg/mL (≈ 35.4 µM).

Turning to `CCCCCCCC(=O)O[C@@H]1[C@@H](C)C(=O)[C@H](C)C[C@](C)(O)[C@H](O[C@@H]2O[C@H](C)C[C@H](N(C)C)[C@H]2O)[C@@H](C)[C@H](O[C@H]2C[C@@](C)(OC)[C@@H](OC(=O)CCCCCCC)[C@H](C)O2)[C@@H](C)C(=O)O[C@H](CC)[C@]1(C)O`, the MIC against Enterococcus faecalis and with Staphylococcus aureus was above 32 µg/mL each time.

`C=CCCC(=O)O[C@H]1[C@H](O[C@@H]2[C@@H](C)[C@H](O[C@H]3C[C@@](C)(OC)[C@@H](OP(=O)(Oc4ccccc4)Oc4ccccc4)[C@H](C)O3)[C@@H](C)C(=O)O[C@H](CC)[C@](C)(O)[C@H](OC(=O)CCC=C)[C@@H](C)C(=O)[C@H](C)C[C@]2(C)O)O[C@H](C)C[C@@H]1N(C)C`: the MIC in the assay on Enterococcus faecalis and in the assay on Staphylococcus aureus was above 32 µg/mL throughout.

Take `C=CCCC(=O)O[C@@H]1[C@@H](C)C(=O)[C@H](C)C[C@](C)(O)[C@H](O[C@@H]2O[C@H](C)C[C@H](N(C)C)[C@H]2O)[C@@H](C)[C@H](O[C@H]2C[C@@](C)(OC)[C@@H](O)[C@H](C)O2)[C@@H](C)C(=O)O[C@H](CC)[C@]1(C)O`: the MIC worked out at 32 µg/mL (≈ 39.2 µM) with Enterococcus faecalis and 16 µg/mL (≈ 19.6 µM) with Staphylococcus aureus.

Turning to `CC[C@H]1OC(=O)[C@H](C)[C@@H](O[C@H]2C[C@@](C)(OC)[C@@H](O)[C@H](C)O2)[C@H](C)[C@@H](O[C@@H]2O[C@H](C)C[C@H](N(C)C)[C@H]2O)[C@](C)(O)C[C@@H](C)C(=O)[C@H](C)[C@@H](O)[C@]1(C)O` [ERYTHROMYCIN], the MIC in the assay with Enterococcus faecalis came out at 2 µg/mL (≈ 2.73 µM); in the assay with Staphylococcus aureus, 1 µg/mL (≈ 1.36 µM).
